# Test results taken from ChEMBL document CHEMBL3244396, “Synthesis and antileukemic activity of 5-substituted 2,3-dihydro-6,7-bis(hydroxymethyl)-1H-pyrrolizine diesters” (J Med Chem, 1977).
# Assays:
# [1] = system: P388; assay: Antitumor activity against mouse P388 cells allografted in female CDF1 mouse assessed as change in body weight at 50 mg/kg, ip administered daily for 9 days as Klucel suspension starting 24 hrs after tumor inoculation; assay type: functional; settings: route intraperitoneal
# In short: (§1)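 Ascitic fluid carrying P388 cells was inoculated ip. Compound was given ip in nine daily doses, starting 24 h after inoculation, in Klucel (hydroxypropylcellulose) suspension or in saline with Tween-80. Body-weight difference (treated minus control) was recorded on day 5. Survival was scored as %T/C of median survival time, and 30-day survival counted as cure.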
# [2] = system: L1210; assay: Antileukemic activity against mouse L1210 cells allografted in female BDF1 mouse assessed as change in body weight at 200 mg/kg, ip administered daily for 9 days as Klucel suspension starting 24 hrs after tumor inoculation; assay type: functional; settings: route intraperitoneal
# In short: (§2)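 Ascitic fluid carrying L1210 cells was inoculated ip. Compound was given ip as a Klucel (hydroxypropylcellulose) suspension in nine daily doses, starting 24 h after inoculation. Body-weight difference (treated minus control) was recorded on day 5. Survival was scored as %T/C of mean survival time.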
# [3] = system: P388; assay: Antitumor activity against mouse P388 cells allografted in female CDF1 mouse assessed as change in body weight at 6.25 mg/kg, ip administered daily for 9 days as Klucel suspension starting 24 hrs after tumor inoculation; assay type: functional; settings: route intraperitoneal; in short: as §1
# [4] = system: Mus musculus; assay: Toxicity in female CDF1 mouse allografted with mouse P388 cells assessed as animal survival at 3.13 mg/kg, ip administered daily for 9 days as Klucel suspension starting 24 hrs after tumor inoculation; assay type: organism-based; design: dose 3.13 mg/kg, route intraperitoneal; settings: in vivo
# In short: (§3)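 P-388 leukemia ascitic fluid inoculated ip. Compound given ip as a suspension in Klucel (hydroxypropylcellulose), once daily for nine doses beginning 24 h post-inoculation. Acute toxicity assessed as toxicity-day survivors per group. Survival was followed up to 30 days, with 30-day survival counted as "cure". Follows NCI screening protocols.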
# [5] = system: Mus musculus; assay: Toxicity in female BDF1 mouse allografted with mouse P388 cells assessed as animal survival at 12.5 mg/kg, ip administered daily for 9 days as Klucel suspension starting 24 hrs after tumor inoculation; assay type: organism-based; design: dose 12.5 mg/kg, route intraperitoneal; settings: in vivo; in short: as §3
# [6] = system: P388; assay: Antitumor activity against mouse P388 cells allografted in female CDF1 mouse assessed as disease cures by measuring 30-days host survival at 3.13 mg/kg, ip administered daily for 9 days as Klucel suspension starting 24 hrs after tumor inoculation relative to control; assay type: functional; settings: route intraperitoneal
# In short: (§4)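 P388 leukemia given as an ascitic fluid cell inoculum, ip, to mice of the strain and sex in each line. Nine daily ip doses were given in a Klucel (hydroxypropylcellulose) suspension, starting 24 h after inoculation. Read-out is median survival time as %T/C, with >125 taken as significant; a "cure" means 30-day survival.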
# [7] = system: L1210; assay: Antileukemic activity against mouse L1210 cells allografted in female BDF1 mouse assessed as change in body weight at 100 mg/kg, ip administered daily for 9 days as Klucel suspension starting 24 hrs after tumor inoculation; assay type: functional; settings: route intraperitoneal; in short: as §2
# [8] = system: L1210; assay: Antileukemic activity against mouse L1210 cells allografted in female BDF1 mouse assessed as host mean survival time at 50 mg/kg, ip administered daily for 9 days as Klucel suspension starting 24 hrs after tumor inoculation relative to control; assay type: functional; settings: route intraperitoneal
# In short: (§5)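 L1210 leukemia given as an ascitic fluid cell inoculum, ip, to mice of the strain and sex in each line. Test material was given ip for nine daily doses starting 24 h after inoculation, in a Klucel (hydroxypropylcellulose) suspension. Read-out is mean survival time as %T/C versus controls, with >125 taken as significant.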
# [9] = system: P388; assay: Antitumor activity against mouse P388 cells allografted in female BDF1 mouse assessed as change in body weight at 25 mg/kg, ip administered daily for 9 days as Klucel suspension starting 24 hrs after tumor inoculation; assay type: functional; settings: route intraperitoneal; in short: as §1
# [10] = system: P388; assay: Antitumor activity against mouse P388 cells allografted in female CDF1 mouse assessed as disease cures by measuring 30-days host survival at 6.25 mg/kg, ip administered daily for 9 days as Klucel suspension starting 24 hrs after tumor inoculation relative to control; assay type: functional; settings: route intraperitoneal; in short: as §4
# [11] = system: Mus musculus; assay: Toxicity in female BDF1 mouse allografted with mouse L1210 cells assessed as animal survival at 200 mg/kg, ip administered daily for 9 days as Klucel suspension starting 24 hrs after tumor inoculation measured on fifth day; assay type: organism-based; design: dose 200 mg/kg, route intraperitoneal; settings: in vivo
# In short: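 L1210 leukemia passaged as ascitic fluid and inoculated ip. Test agent given ip as a Klucel (hydroxypropylcellulose) suspension, nine daily doses starting 24 h after tumor inoculation. Acute toxicity read as toxicity-day survivors per group (out of 6), recorded on day 5. Animal weight difference T − C was also recorded. Follows NCI screening protocols.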
# [12] = system: Mus musculus; assay: Toxicity in female CDF1 mouse allografted with mouse P388 cells assessed as animal survival at 6.25 mg/kg, ip administered daily for 9 days as Klucel suspension starting 24 hrs after tumor inoculation; assay type: organism-based; design: dose 6.25 mg/kg, route intraperitoneal; settings: in vivo; in short: as §3
# [13] = system: P388; assay: Antitumor activity against mouse P388 cells allografted in female BDF1 mouse assessed as disease cures by measuring 30-days host survival at 12.5 mg/kg, ip administered daily for 9 days as Klucel suspension starting 24 hrs after tumor inoculation relative to control; assay type: functional; settings: route intraperitoneal; in short: as §4
# [14] = Cytotoxicity against human 9KB cells treated as ethanol solution; assay type: functional; settings: read-out: ED50 (the source's name)
# In short: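 Compound applied as an ethanol solution; activity read out as ED50 under the general screening protocol.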
# [15] = system: L1210; assay: Antileukemic activity against mouse L1210 cells allografted in female BDF1 mouse assessed as change in body weight at 50 mg/kg, ip administered daily for 9 days as Klucel suspension starting 24 hrs after tumor inoculation; assay type: functional; settings: route intraperitoneal; in short: as §2
# [16] = system: Mus musculus; assay: Toxicity in female BDF1 mouse allografted with mouse L1210 cells assessed as animal survival at 100 mg/kg, ip administered daily for 9 days as Klucel suspension starting 24 hrs after tumor inoculation measured on fifth day; assay type: organism-based; design: dose 100 mg/kg, route intraperitoneal; settings: in vivo
# In short: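 Female BDF1 mice bearing ip ascitic L1210 inoculum got nine daily ip doses in a Klucel suspension, starting 24 h after tumor inoculation. Toxicity was scored as toxicity-day survivors out of the group, recorded on the fifth day. Animal weight difference (T − C) was also tabulated.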
# [17] = system: Mus musculus; assay: Toxicity in female CDF1 mouse allografted with mouse P388 cells assessed as animal survival at 50 mg/kg, ip administered daily for 9 days as Klucel suspension starting 24 hrs after tumor inoculation; assay type: organism-based; design: dose 50 mg/kg, route intraperitoneal; settings: in vivo; in short: as §3
# [18] = system: P388; assay: Antitumor activity against mouse P388 cells allografted in female CDF1 mouse assessed as change in body weight at 200 mg/kg, ip administered daily for 9 days as Klucel suspension starting 24 hrs after tumor inoculation; assay type: functional; settings: route intraperitoneal; in short: as §1
# [19] = system: P388; assay: Antitumor activity against mouse P388 cells allografted in female BDF1 mouse assessed as disease cures by measuring 30-days host survival at 25 mg/kg, ip administered daily for 9 days as Klucel suspension starting 24 hrs after tumor inoculation relative to control; assay type: functional; settings: route intraperitoneal; in short: as §4
# [20] = system: P388; assay: Antitumor activity against mouse P388 cells allografted in female BDF1 mouse assessed as change in body weight at 12.5 mg/kg, ip administered daily for 9 days as Klucel suspension starting 24 hrs after tumor inoculation; assay type: functional; settings: route intraperitoneal; in short: as §1
# [21] = system: Mus musculus; assay: Toxicity in female BDF1 mouse allografted with mouse P388 cells assessed as animal survival at 25 mg/kg, ip administered daily for 9 days as Klucel suspension starting 24 hrs after tumor inoculation; assay type: organism-based; design: dose 25 mg/kg, route intraperitoneal; settings: in vivo; in short: as §3
# [22] = system: L1210; assay: Antileukemic activity against mouse L1210 cells allografted in female BDF1 mouse assessed as host mean survival time at 100 mg/kg, ip administered daily for 9 days as Klucel suspension starting 24 hrs after tumor inoculation relative to control; assay type: functional; settings: route intraperitoneal; in short: as §5
# [23] = system: P388; assay: Antitumor activity against mouse P388 cells allografted in female CDF1 mouse assessed as change in body weight at 3.13 mg/kg, ip administered daily for 9 days as Klucel suspension starting 24 hrs after tumor inoculation; assay type: functional; settings: route intraperitoneal; in short: as §1
# [24] = system: P388; assay: Antitumor activity against mouse P388 cells allografted in female CDF1 mouse assessed as change in body weight at 100 mg/kg, ip administered daily for 9 days as Klucel suspension starting 24 hrs after tumor inoculation; assay type: functional; settings: route intraperitoneal; in short: as §1
# [25] = system: P388; assay: Antitumor activity against mouse P388 cells allografted in female CDF1 mouse assessed as disease cures by measuring 30-days host survival at 50 mg/kg, ip administered daily for 9 days as Klucel suspension starting 24 hrs after tumor inoculation relative to control; assay type: functional; settings: route intraperitoneal; in short: as §4
smiles,measurement,setting,value
CNC(=O)OCc1c(COC(=O)NC)c(-c2ccc(Cl)cc2)n2c1CCC2,Activity,[1],-2.5 g
same,Activity,[2],-2.8 g
same,Activity,[3],0.2 g
same,Activity,[4],Non-toxic
same,Activity,[5],Non-toxic
same,T/C,[6],127%
same,Activity,[7],-3.8 g
same,T/C,[8],112%
same,Activity,[9],-0.8 g
same,T/C,[10],150%
same,Activity,[11],Toxic
same,Activity,[12],Non-toxic
same,T/C,[13],129%
same,EC50,[14],2.3 µg/mL
same,Activity,[15],-2.6 g
same,Activity,[16],Non-toxic
same,Activity,[17],Non-toxic
same,Activity,[18],0.5 g
same,T/C,[19],135%
same,Activity,[20],-0.2 g
same,Activity,[21],Non-toxic
same,T/C,[22],107%
same,Activity,[23],-0.6 g
same,Activity,[24],-0.9 g
same,T/C,[25],104%
